Source: PubChem
This is a sample that favours compounds with a hit; in the whole collection about 2.8% have one here.
EP2 antag: EP2 receptor (human) inhibition | inhibition, % at 25 µM | C6 glioma cells expressing human EP2, cAMP TR-FRET; cells stimulated with saturating PGE2 | P43116 | actives 0.52% (n = 260,000);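 active = percent inhibition above 40 after rounding to a whole number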;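 also: rat C6 glioma host cells with rolipram phosphodiesterase inhibitor present; the protocol text gives 20 µM as final concentration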
NPY-Y2 antag: blocks the human neuropeptide Y Y2 receptor | NPY-Y2 expressing cells, antagonist mode | inhibition, % at 2.7 µM | actives 0.99% (n = 140,000); in the data active = inhibition above about 17%
Target sequence (P49146 whole entry, looked up): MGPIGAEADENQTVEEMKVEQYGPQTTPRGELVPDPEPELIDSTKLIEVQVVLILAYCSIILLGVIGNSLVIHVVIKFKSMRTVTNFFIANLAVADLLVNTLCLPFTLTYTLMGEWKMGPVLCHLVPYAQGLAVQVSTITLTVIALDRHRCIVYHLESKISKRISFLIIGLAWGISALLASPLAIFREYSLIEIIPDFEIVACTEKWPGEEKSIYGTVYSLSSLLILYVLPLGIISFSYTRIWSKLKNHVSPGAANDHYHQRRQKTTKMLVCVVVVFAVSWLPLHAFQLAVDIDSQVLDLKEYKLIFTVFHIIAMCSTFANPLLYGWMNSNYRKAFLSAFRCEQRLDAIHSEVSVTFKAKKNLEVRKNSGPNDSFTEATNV
EP2 mod: modulators of human EP2 prostaglandin E2 receptor; P43116; EP2-expressing cells, cAMP HTRF FRET, PGE2 co-stimulation; induction, % at 25 µM; actives 0.83% (n = 260,000);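 active = compounds whose cAMP rise, as percent of the full-agonist control response, exceeds 60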;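 also: rat C6 glioma line stably carrying human EP2 under a CMV promoter; the protocol text gives 20 µM as final concentration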
NPY-Y1 PAM-ag: human NPY-Y1 potentiation or agonism, primary screen | NPY-Y1 expressing cells, potentiator/agonist activation | activation, % at 3.6 µM | actives 0.37% (n = 220,000) | AID 1304; in the data active = activation above about 33%, passing the limit was not always enough;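 also: cells stimulated with NPY at EC10 then isoproterenol at EC100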
NPY Y1 blocker: NPY-Y1 (human) receptor antagonism | HEK293-CNG Y1 cells, membrane potential fluorescence; NPY at EC95, then isoproterenol | actives 1% (n = 200,000) | inhibition, % at 3.6 µM | P25929;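 active = inhibition above the campaign mean inhibition of all tested compounds plus 3 SD, cut at about 20% in these data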
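Assay system: HEK293 Y1/CNG channel cell line; Doses: single compound dose of 3.6 µM, 0.4% DMSO; Timing: dye 3 h, compound 60 min room temperature, stimulation 45 min; Technique: Membrane-potential fluorescent dye readout; Measure: % inhibition of NPY effect.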
NPY-Y2 PAM-ag: potentiates or activates human NPY-Y2 receptor | P49146 | actives 0.45% (n = 220,000) | AID 1359 | activation, % at 3.6 µM | cells expressing NPY-Y2, potentiator/agonist read-out; in the data active = activation above about 27%;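 also: cells stimulated with NPY near EC25 plus isoproterenol at EC100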
A number is an active result; 0 = inactive; - = no result given; + = active, no number; ! = not confirmed by another sample.

SMILES	EP2 antag	NPY-Y2 antag	EP2 mod	NPY-Y1 PAM-ag	NPY Y1 blocker	NPY-Y2 PAM-ag
O=C(c1cccs1)c1no[n+]([O-])c1C(=O)c1cccs1	130	0	0	0	0	0
Cc1c(Cl)sn(-c2ccc(Cl)cc2)c1=O	117	-	0	0	0	0
N=C(N)c1ccc(Cl)cc1	0	-	0	0	0	0
COCC(=O)NC(CC(C)C)c1nc2cccnc2n1C(C)C (configuration not stated)	-	-	0	-	-	-
CCOc1ccc2[nH]c(=O)c(CN(CC3CCCO3)C(=S)NC3CCCCC3)cc2c1 (configuration not stated)	0	-	70	-	-	-
Cc1nc(N)sc1-c1csc(Nc2ccc(O)c(C(=O)O)c2)n1	0	-	0	-	-	-
Cc1cc(C)c2cc(CN(Cc3cccs3)C(c3nnnn3C(C)(C)C)C(C)C)c(=O)[nH]c2c1 (configuration not stated)	0	-	61.4	-	-	-
Cc1cc2c(OCC(O)CNC3CCCCC3)cccc2[nH]1 (configuration not stated)	0	-	0	110.3	0	103.0
CC(C)(C)c1cccc(P(=O)(c2ccccc2)c2ccccc2)c1O	0	-	66	0	-	0
C#CCOc1ccc(C2C3=C(CCCC3=O)N(C)C3=C2C(=O)CCC3)cc1OC	0	-	0	-	-	-
Cc1cc2ccccc2nc1SCC(=O)Nc1nc(C)c(C)s1	0	-	0	-	-	-
Brc1ccc(-c2csc(Nc3nc(-c4ccc(Br)cc4)cs3)n2)cc1	0	-	0	0	-	0
Cc1ccc(NC(=O)C2SC(=Nc3ccccc3)C(C(=O)Nc3ccc(Cl)cc3)=C2N)cc1 (configuration not stated)	0	-	0	0	0	0
CCOC(=O)CSc1nc2ccccc2c(=O)n1CC(C)C	0	-	0	0	20.1	0
CCOc1ccc2[nH]c3c(c2c1)CN(Cc1cnc(CCOC)nc1)CC3	0	-	0	-	-	-
COc1ccccc1CN(Cc1nc2ccccc2c(=O)[nH]1)S(=O)(=O)c1ccc(C)cc1	0	0	61	0	0	0
COc1ccc(N2CCc3c(C)nc4c(OC)cccc4c32)cc1	0	-	0	0	0	0
Brc1ccc(-c2nn3c(-c4ccco4)nnc3s2)o1	43	0	0	0	0	0
O=C(CCN1C(=O)/C(=C/c2ccc3c(c2)OCO3)SC1=S)NNC(=O)c1cccc(O)c1	0	-	0	-	-	-
CC1CCN(S(=O)(=O)c2ccc(-c3nnc(SCC(N)=O)o3)cc2)CC1	0	-	0	-	-	-
CCCCOc1ccc(Br)cc1/C(C)=N/NC1=NCCN1	0	49.6	0	0	50.3	0
CCc1ccc(-n2c(SCC(=O)N(CC)CC)nnc2-c2ccncc2)cc1	0	-	0	-	-	-
CCOc1ccc(OCC(O)CNC2CCN(Cc3ccccc3)CC2)cc1 (configuration not stated)	0	19.4	0	0	29.9	0
Cc1nc(SCC(=O)NCc2ccco2)c2c3c(sc2n1)CCCC3	0	23.7	0	0	25.4	0
Cc1ccc(OCC(O)CN2CCN(CC(O)COC(C)C)CC2)c(C(C)(C)C)c1 (configuration not stated)	0	0	0	95.6	0	93.0
SMILES	EP2 antag	NPY-Y2 antag	EP2 mod	NPY-Y1 PAM-ag	NPY Y1 blocker	NPY-Y2 PAM-ag
CCCCCn1c(Sc2nc3ccccc3s2)nc2c1c(=O)[nH]c(=O)n2C	0	0	62.9	0	0	0
OC[C@@H]1O[C@H](n2cnc3c(/C=C(\O)c4ccccc4)ncnc32)[C@H](O)[C@H]1O	45	-	0	-	-	-
COc1cc2[nH]c(=O)c(C(=O)NCCCN3CCN(C)CC3)c(O)c2cc1OC	0	-	0	-	-	-
O=C(Nc1nc2c(s1)CCc1ccccc1-2)c1cccs1	0	0	0	0	0	0
O=S(=O)(c1ccc2c(c1)OCCO2)N1CCCC(c2nc(-c3ccc(Cl)cc3)no2)C1 (configuration not stated)	0	-	0	-	-	-
CCOCCn1c(SCc2ccccc2)nc2c1c(=O)[nH]c(=O)n2C	0	-	0	-	-	-
CCOC(=O)c1cc2c(ccn2C)n1Cc1ccccc1Cl	0	-	63	0	0	0
CC(CO)NS(=O)(=O)c1ccc2c(c1)NC(=O)C(C)(C)O2 (configuration not stated)	0	-	0	-	-	-
Cc1cccc(NC(=O)CCCN2C(=O)/C(=C/c3cccs3)SC2=S)c1	0	-	0	-	-	-
CCC(c1nnnn1C1CCCC1)N(Cc1ccccc1)Cc1cc2cccc(C)c2[nH]c1=O (configuration not stated)	0	-	64	-	-	-
N#CC1=C(N)SC(N)=C(C#N)C1c1ccc(C(F)(F)F)cc1	49.3	0	0	0	0	0
Nc1ccc(N=Nc2ccc(-c3ccc(O)cc3)cc2)c2ccc(S(=O)(=O)O)cc12	49	-	0	-	-	-
CCc1[nH]nc2c1C(c1ccc(Br)s1)C(C#N)=C(N)O2 (configuration not stated)	44	0	0	0	0	0
O=c1c2ccccc2sn1-c1ccccc1	118	0	0	0	0	0
O=C(c1ccco1)N(Cc1ccco1)c1nc(-c2ccccc2)cs1	0	-	78	-	-	-
Cc1c(C(=O)N2CCC(C(=O)c3nccs3)CC2)oc2ccccc12	-	-	0	-	-	-
CC(=O)Nc1nc2ccc(-c3nc4ccccc4o3)cc2s1	0	0	0	46	0	37
Cc1ccc(N(NC(=O)C(O)(c2ccccc2)c2ccccc2)C(=O)CCl)cc1	0	0	0	0	0	0
CCNC(=S)/N=C(/Nc1ccccc1)Nc1nc(C)cc(C)n1	0	-	70	0	-	0
COc1ccc(-n2nc3ccc(NC(=O)c4cccs4)cc3n2)cc1	0	-	0	-	-	-
Cc1cccn2c(CNC3CCCc4ccccc43)c(C(=O)N3CCOCC3)nc12 (configuration not stated)	0	-	0	0	-	0
COCCn1c(=O)[nH]c2cc(C(=O)NCC3CCCO3)ccc2c1=O (configuration not stated)	0	0	0	74	0	0
Cc1ccc(OCC(O)Cn2c(=N)n(CCN3CCCCC3)c3ccccc32)cc1 (configuration not stated)	0	46	0	0	62	0
COc1ccc(/C=C/C(=O)N2CCCc3ccccc32)cc1	0	0	0	0	0	0
Cc1cc(C)c2cc(CN(Cc3ccco3)Cc3nnnn3C3CCCCC3)c(=O)[nH]c2c1	0	-	68.8	-	-	-
CCCCCSc1nc2c(c(=O)[nH]c(=O)n2C)n1CCc1ccccc1	0	-	-	-	-	-
Cc1cc(OCc2ccccc2)ccc1/C(O)=C1/C(=O)C(=O)N(Cc2cccnc2)C1c1ccncc1 (configuration not stated)	0	-	64	0	-	0
